Consider 8 molecules from article PMC8906121 (Current Research in Parasitology & Vector-borne Diseases, 2021).

Where “and” joins values, the source holds several entries; their conditions need not be identical. Identical values can stand only once.

Broadly, the mortality is the percentage killed. In general, Km refers to the substrate concentration at which the rate is half of its maximum. For orientation: EC50 means the midpoint of the concentration-response curve. Lower therefore signals higher potency in that assay. Usually Kd stands for the free concentration of one partner at which half of the binding sites on the other are occupied at equilibrium, for simple one-to-one binding.

For data set [1], the system named is Anopheles funestus FUMOZ-R (resistant). The experiment in a line: Glazed tile contact bioassay, strain FUMOZ-R. The data set is classed as in vivo. As to conditions: for LC50: female adults, contact exposure 30 min; for LC50 / LC50 (solo contact toxicity of synergist): mortality 24 h; for LC50 (solo contact toxicity of synergist): synergist alone, 30 min exposure.

Data set [2] concerns Anopheles funestus FANG (susceptible). The experiment in a line: Glazed tile contact bioassay, strain FANG. The data set is classed as in vivo. As to conditions: for LC50: female adults, contact exposure 30 min; for LC50 / LC50 (solo contact toxicity of synergist): mortality 24 h; for LC50 (solo contact toxicity of synergist): synergist alone, 30 min exposure. The gist of the method:
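Adults aged 3–5 days, chilled to anaesthetize, recovered 1 h, then held 30 min on acetone-treated glazed tiles in two replicates of 10. Kept overnight on 10% dextrose; mortality scored at 24 h. Acetone-only control; Abbott correction for 5–20% control mortality, above 20% invalid. At least five repeats; probit LC50 with 95% CI. Synergist solo toxicity was tested the same way at 250–10,000 ppm.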

In data set [3] the test system is cytochrome P450s of microsomal preparations of Anopheles funestus strain FANG. The data set can be described thus: Michaelis-Menten kinetics of BOMFC O-debenzylation, FANG microsomes. The data set is classed as biochemical. As to conditions: read-out: apparent Km. The gist of the method: (§1)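 Microsomes from 30–50 adults, homogenized in pH 7.6 phosphate buffer with sucrose, DTT and EDTA, then spun 5,000× g, 15,000× g and 100,000× g at 4 °C. 4 μg protein incubated 1 h at 20 ± 1 °C with eleven BOMFC levels (200–0.195 μM) and 1 mM NADPH, in 0.01% zwittergent with 0.05% BSA. Stopped with pH 10 red-ox mix; hydroxycoumarin fluorescence read; quadruplicates; Michaelis-Menten fit.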

Data set [4] has as its system cytochrome P450s of microsomal preparations of Anopheles funestus strain FUMOZ-R. The data set can be described thus: Michaelis-Menten kinetics of BOMFC O-debenzylation, FUMOZ-R microsomes. The data set is classed as biochemical. The settings on record: read-out: apparent Km. An outline of the steps:
as §1

Data set [5] concerns the target para-type voltage-gated sodium channels of Musca domestica (Musca domestica, UniProt Q25439). The data set can be described thus: Fluorescence-based membrane potential cation influx assay. As to conditions: for EC50: EC50, HEK293-VGSC cells, membrane potential fluorescence. The data set is classed as cell-based.
The target of data set [6] is Drosophila wildtype VGSC. The settings on record: Drosophila wildtype VGSC expressed in Xenopus oocytes; ref Vais et al., 2003; cited from earlier work.

Chain of para-type voltage-gated sodium channels of Musca domestica (Q25439 1-2105): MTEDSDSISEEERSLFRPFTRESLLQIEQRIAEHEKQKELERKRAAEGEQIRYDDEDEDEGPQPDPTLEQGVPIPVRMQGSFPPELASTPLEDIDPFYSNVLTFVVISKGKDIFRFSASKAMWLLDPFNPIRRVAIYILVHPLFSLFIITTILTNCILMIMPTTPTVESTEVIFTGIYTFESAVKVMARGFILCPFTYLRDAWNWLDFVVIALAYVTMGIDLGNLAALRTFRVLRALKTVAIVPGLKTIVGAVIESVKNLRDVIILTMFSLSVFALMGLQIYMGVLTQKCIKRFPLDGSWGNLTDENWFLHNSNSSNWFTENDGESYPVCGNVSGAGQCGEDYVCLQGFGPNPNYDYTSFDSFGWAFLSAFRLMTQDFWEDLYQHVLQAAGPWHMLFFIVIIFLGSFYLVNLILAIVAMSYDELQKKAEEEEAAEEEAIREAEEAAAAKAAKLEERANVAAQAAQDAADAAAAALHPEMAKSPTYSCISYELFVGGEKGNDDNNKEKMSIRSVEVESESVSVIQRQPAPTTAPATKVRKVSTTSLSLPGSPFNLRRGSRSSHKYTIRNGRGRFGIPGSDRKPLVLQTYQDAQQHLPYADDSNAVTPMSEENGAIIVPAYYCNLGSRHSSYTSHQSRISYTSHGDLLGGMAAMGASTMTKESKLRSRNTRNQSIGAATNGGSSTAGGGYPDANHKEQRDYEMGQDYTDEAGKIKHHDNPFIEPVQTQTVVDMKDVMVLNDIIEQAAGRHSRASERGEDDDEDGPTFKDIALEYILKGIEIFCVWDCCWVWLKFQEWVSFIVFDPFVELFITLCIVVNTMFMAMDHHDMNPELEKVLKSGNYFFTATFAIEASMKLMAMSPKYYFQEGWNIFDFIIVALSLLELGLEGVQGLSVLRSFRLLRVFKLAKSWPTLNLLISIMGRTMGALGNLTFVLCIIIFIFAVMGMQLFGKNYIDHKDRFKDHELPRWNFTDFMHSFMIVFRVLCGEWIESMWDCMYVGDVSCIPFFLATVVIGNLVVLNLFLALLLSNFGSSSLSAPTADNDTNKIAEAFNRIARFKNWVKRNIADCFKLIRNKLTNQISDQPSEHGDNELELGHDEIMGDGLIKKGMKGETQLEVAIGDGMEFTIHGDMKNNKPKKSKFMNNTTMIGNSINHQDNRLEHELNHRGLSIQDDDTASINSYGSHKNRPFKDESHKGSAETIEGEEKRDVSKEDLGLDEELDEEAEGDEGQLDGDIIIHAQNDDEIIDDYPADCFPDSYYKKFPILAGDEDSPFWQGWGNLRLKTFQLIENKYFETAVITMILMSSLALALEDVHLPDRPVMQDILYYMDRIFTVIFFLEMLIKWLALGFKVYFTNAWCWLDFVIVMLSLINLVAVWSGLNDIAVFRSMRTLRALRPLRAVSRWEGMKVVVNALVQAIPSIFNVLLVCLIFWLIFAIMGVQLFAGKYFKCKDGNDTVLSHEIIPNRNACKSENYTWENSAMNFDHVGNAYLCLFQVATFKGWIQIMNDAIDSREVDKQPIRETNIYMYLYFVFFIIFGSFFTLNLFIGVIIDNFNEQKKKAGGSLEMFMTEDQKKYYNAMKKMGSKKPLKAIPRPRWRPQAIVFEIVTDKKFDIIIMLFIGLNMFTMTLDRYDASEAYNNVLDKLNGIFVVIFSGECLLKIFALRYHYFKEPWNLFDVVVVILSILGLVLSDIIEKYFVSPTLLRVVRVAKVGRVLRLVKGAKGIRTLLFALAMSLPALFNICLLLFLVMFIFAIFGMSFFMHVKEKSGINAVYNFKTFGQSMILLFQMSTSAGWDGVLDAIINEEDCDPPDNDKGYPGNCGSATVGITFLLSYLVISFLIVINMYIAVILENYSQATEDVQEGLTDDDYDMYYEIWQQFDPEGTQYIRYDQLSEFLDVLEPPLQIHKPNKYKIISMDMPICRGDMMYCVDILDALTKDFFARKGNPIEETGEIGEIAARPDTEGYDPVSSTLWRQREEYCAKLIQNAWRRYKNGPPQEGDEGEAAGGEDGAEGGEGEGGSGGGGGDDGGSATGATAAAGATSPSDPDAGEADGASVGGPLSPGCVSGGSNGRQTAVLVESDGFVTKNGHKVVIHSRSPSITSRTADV

In the case of `Nn1nnc2ccccc21` [1-ABT, 1-aminobenzotriazole], the mortality at 750 mg/m2 in data set [1] (Anopheles funestus) and in data set [2] (Anopheles funestus) was under 10% in each case.

Consider `O=c1cc(C(F)(F)F)c2ccc(OCOCc3ccccc3)cc2o1` [BOMFC, 7-benzyloxymethoxy-4-trifluoromethylcoumarin], for which the Km was found to be 5.76 µM in data set [3] and 4.41 µM in data set [4].

Molecule `CC1(C)C(C=C(Cl)Cl)C1C(=O)OC(C#N)c1cccc(Oc2ccccc2)c1` (stereo not drawn) [Cypermethrin] yielded an EC50 in data set [5] of 38.9 nM. Besides, the LC50 in data set [1] amounted to 7.54 mg/m^2; in data set [2] it was 0.0968 mg/m^2.

With `CC1(C)[C@H](C(=O)O[C@H](C#N)c2cccc(Oc3ccccc3)c2)[C@@H]1C=C(Br)Br` [Deltamethrin, deltamethrin], the Kd in data set [6] was 4.7 nM. In addition, in data set [5], the EC50 is 5.29 nM and 5.3 nM. Moreover, the values for the LC50 in data set [1] and in data set [2] were 4.61 mg/m^2 and 0.0206 mg/m^2, respectively.

`CCCCOCCOCCOCc1cc2c(cc1CCC)OCO2` [PBO, piperonyl butoxide]: the “LC50 (solo contact toxicity of synergist)” value in data set [1] is reported as > 1,000 mg/m^2; in data set [2] it was 325 mg/m^2.

Molecule `CC1(C)C(C=C(Cl)Cl)C1C(=O)OCc1cccc(Oc2ccccc2)c1` (stereo not drawn) [Permethrin, permethrin] showed an EC50 in data set [5] of 721 nM. Moreover, in data set [1] (FUMOZ-R resistance ratio compared with deltamethrin), the “RR fold lower than for deltamethrin” value is reported as about 30 fold. Further, in data set [1] (LC50 FUMOZ-R divided by LC50 FANG), the “Resistance ratio (RR)” value is reported as 7.76. For the same molecule, the LC50 in data set [1] is listed as 4.21 mg/m^2; in data set [2] it was 0.543 mg/m^2.

On to `CC1(C)[C@H](C=C(Cl)Cl)[C@H]1C(=O)OCc1c(F)c(F)cc(F)c1F` [Transfluthrin, 2,3,5,6-tetrafluorobenzyl(1R,3S)-3-(2,2-dichlorovinyl)-2,2-dimethylcyclo-propanecarboxylate], for which the “fold less active on VGSC than deltamethrin” value in data set [5] (compared with deltamethrin) is “more than 100 fold”. Moreover, the LC50 in data set [1] is 0.0576 mg/m^2; in data set [2] it was 0.023 mg/m^2. For the same molecule, the “fold more active than permethrin” value in data set [2] (glazed tile bioassays against strain FANG) is at most 25 fold.

Consider `CCCOC/C(=N\c1ccc(Cl)cc1C(F)(F)F)n1ccnc1` [Triflumizole, triflumizole], for which the “LC50 (solo contact toxicity of synergist)” value in data set [1] is 392 mg/m^2; in data set [2] it was 136 mg/m^2.
